# Source: PubChem BioAssay (Broad Institute)
# The list is not random: actives were taken first. Their share in the collection is about 3.5%.
# Env fusion inh: HIV envelope-mediated fusion inhibition; 360,000 tested, 1.1% active; HeLa-JRFL Env/CEM21 cell fusion, luciferase; inhibition, % at 12.3 µM; AID 651610;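 active = mean replicate inhibition score of at least 50 and every replicate individually at or above 50; inconclusive = only one of the two criteria met; inactive = mean below 50 and not all replicates reaching 50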
# rRNA inh HTS: inhibitors of bacterial rRNA selective over humanized ribosomes; E. coli WT GFP vs humanized-ribosome RFP mutants, fluorescence, 24 h; active compounds read low; DMSO median 0, no signal -100; GFP signal change (wild-type ribosome), % (test concentration not listed); 350,000 tested, 1.6% active;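 active = significant combined selectivity score with lowered wild-type GFP, culture density cut under 30%, mutant RFP and density less affected; inactive = any of these conditions unmet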
# PglD DTNB: inhibitors of Campylobacter jejuni PglD acetyltransferase | inhibition, % at 12.5 µM | 360,000 tested, 0.098% active | purified PglD enzyme, DTNB colorimetric CoA detection | AID 602405; in the data active = inhibition above about 16%, passing the limit was not always enough; inconclusive = no clear call, values can overlap the other calls
# PGC1a acetyl inh: PGC1a acetylation modulation, inhibitor mode. U2OS PGC1a acetylation, AlphaScreen anti-acetyl-lysine; with virally co-expressed GCN5 acetyltransferase. 350,000 tested, 0.17% active. inhibition, % at 15.6 µM. AID 651687;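 active = every replicate shows inhibition of at least 40%; inconclusive = mean inhibition at least 40% but some replicate below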
# FN deposition inh: fibronectin deposition inhibition; AID 743247; 350,000 tested, 0.086% active; inhibition, % at 12.6 µM; AH1F fibroblasts, Alexa488-fibronectin deposition fluorescence, overnight;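 active = mean inhibition across replicates of 30% or more, regardless of how many single replicates reach that level; inconclusive = mean under 30% yet at least half of replicates reach 30%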
#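 test system = AH1F fibroblasts assembling fluorescent fibronectin matrix | quantity = 10000 AH1F cells per well | buffer or medium = DMEM plus 2% serum, read in PBS | doses = single dose, pinned | incubation = 1 h cell attachment, overnight exposure to compound and label | detection = fluorescence at 485 nm excitation, 525 nm emission | read-out basis = inhibition from reduced deposited-fibronectin fluorescence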
# DENV2 CPE rescue: inhibitors of DENV2 cytopathic effect; DENV2-infected cells, cytopathic effect rescue, plate reader; CPE inhibition, % at 9.99 µM; 350,000 tested, 1.7% active; in the data active = CPE inhibition above about 20%, passing the limit was not always enough; inconclusive = no clear call, values can overlap the other calls; tested in BHK-21 cells
# Hits are given with their value; n = inactive; u = inconclusive; x = not tested or not shown; [ ] = dose if it differs, or a comment.
SMILES,Env fusion inh,rRNA inh HTS,PglD DTNB,PGC1a acetyl inh,FN deposition inh,DENV2 CPE rescue
CC1(C(=O)NS(=O)(=O)c2ccc(Cl)s2)CCN1C(=O)C1(c2ccc(Cl)cc2)CCC1 (centres undefined),n,n,n,n,n,n
C[C@@H]1CCCCO[C@@H](CN(C)Cc2ccncc2)[C@H](C)CN([C@@H](C)CO)C(=O)c2cc(NC(=O)c3ccncc3)ccc2O1,n,n,n,n,n,n
C[C@H]1CN([C@@H](C)CO)C(=O)Cc2cc(NC(=O)C3CCCCC3)ccc2O[C@@H]1CN(C)Cc1ccc(C(F)(F)F)cc1,n,n,n,n,n,39
COc1ccc(/C=N/N2CCN(c3ccc(Cl)cc3)CC2)cc1O,n,n,n,x,n,31.5
N#C[C@H]1[C@H](c2ccc(C#CC3CCCC3)cc2)[C@H](CO)N1S(=O)(=O)c1ccccc1,n,n,n,n,n,n
O=C(C[C@@H]1CC[C@@H]2[C@H](COC[C@H](O)CN2Cc2cc(F)cc(F)c2)O1)NCc1cccc(F)c1,x,n,n,n,n,22
O=C(C[C@@H]1CC[C@H]2[C@@H](COC[C@@H](O)CN2C(=O)c2cccnc2)O1)NCc1ccc(-c2ccccc2)cc1,x,n,n,n,n,27
CNC[C@H]1Oc2ccc(NC(=O)C3CC3)cc2CC(=O)N([C@H](C)CO)C[C@H]1C,n,n,n,n,x,n
COC(=O)C[C@@H]1C[C@H]2c3cc(NC(=O)C4CCOCC4)ccc3O[C@H]2[C@@H](CO)O1,n,n,n,n,n,n
C[C@@H]1CN([C@@H](C)CO)C(=O)Cc2cc(NC(=O)Nc3ccc4c(c3)OCO4)ccc2O[C@H]1CN(C)C(=O)Nc1ccc(F)cc1,n,n,n,n,x,45.3
COc1ccc(-c2cc(C)no2)cc1S(=O)(=O)NCC(C)c1ccccc1 (centres undefined),56,n,n,n,n,n
CC(C)n1c(N2CCN(C(=O)Nc3ccc(Cl)cc3)CC2)nc2ccccc21,n,n,n,x,n,n
C[C@@H](NC(=O)C[C@@H]1CC[C@H]2[C@@H](COC[C@H](O)CN2C(=O)Nc2cc(Cl)cc(Cl)c2)O1)c1ccccc1,x,n,n,n,n,40.1
O=C(Nc1nc2ccccc2[nH]1)c1ccc(OC(F)F)cc1,n,n,n,x,n,n
C[C@H]1CN([C@@H](C)CO)C(=O)Cc2cc(NC(=O)Nc3cccc4ccccc34)ccc2O[C@@H]1CN(C)Cc1ccc(C(=O)Nc2ccccc2N)cc1,x,n,x,n,x,38.2
O=C(N/N=C/c1ccccn1)c1ccncc1,n,n,n,n,n,n
CCCNC(=O)N(C)C[C@@H]1Oc2ncc(-c3cccc(C#N)c3)cc2C(=O)N([C@H](C)CO)C[C@@H]1C,n,n,n,n,x,n
Cc1ccccc1NC(=O)c1ccc([N+](=O)[O-])o1,n,x,x,x,n,n
C[C@H]1CN([C@@H](C)CO)S(=O)(=O)c2ccc(C3=CCCC3)cc2O[C@@H]1CN(C)S(=O)(=O)c1ccc(F)cc1,n,n,n,n,x,69
C[C@@H]1CN([C@H](C)CO)C(=O)Cc2cc(NS(=O)(=O)c3cn(C)cn3)ccc2O[C@@H]1CN(C)S(=O)(=O)c1ccccc1,n,n,n,n,x,n
O=C(C[C@@H]1CC[C@@H]2[C@H](COC[C@@H](O)CN2C(=O)Nc2ccc(Cl)c(Cl)c2)O1)NCc1ccncc1,n,n,n,n,n,n
CSc1ccc(CN(C)C(=O)c2cccc(S(=O)(=O)N3CCN(Cc4ccccc4)CC3)c2)cc1,68.9,n,n,x,x,n
CC(=O)c1c(C)oc2c1C(=O)c1ccccc1C2=O,n,n,n,x,n,n
CC1(C)C2CC=C(/C=N/NC(=S)NCCc3ccccc3)C1C2 (centres undefined),67.3,n,x,x,n,n
Cc1ccc(CN2CCN(/N=C\c3cccc([N+](=O)[O-])c3)CC2)cc1,n,-25.2,n,n,n,n
